# Active and inactive are the calls of the source. The calls are words filed in the database; no cut-off is given here.
# Key:
# [1] = target: 72 kDa type IV collagenase (Homo sapiens, UniProt P08253); assay: Inhibition of recombinant human MMP2 catalytic domain (Tyr110 to Asp452 residues) preincubated for 45 mins followed by […] substrate addition by fluorescence assay
# Summary of the method: (§1)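 Fluorometric kit assay: enzyme added to assay buffer equilibrated to 37 °C, then inhibitor (NNGH as kit control) added and preincubated 45 min at 37 °C; fluorogenic substrate added to start reaction; fluorescence read at Ex/Em 328/420 nm.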
# [2] = target: Matrix metalloproteinase-9 (Homo sapiens, UniProt P14780); assay: Inhibition of recombinant human MMP9 (Phe107 to Pro449 residues) expressed in Escherichia coli preincubated for 45 mins followed by […] substrate addition by fluorescence assay; summary of the method: as §1
# A549 = assay: Antiproliferative activity against human A549 cells after 48 hrs by MTT assay; type: functional, cell-based; settings: A549, 48 h
# Summary of the method: (§2)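 Cells grown in RPMI1640 with 10% FBS at 37 °C, 5% CO₂; plated 5000 per well, 4 h attachment, then exposed to a range of compound concentrations for 48 h. 0.5% MTT added for 4 h, formazan dissolved in DMSO, absorbance read at 570 nm.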
# [3] = Antiproliferative activity against human ES2 cells after 48 hrs by MTT assay; type: functional, cell-based; settings: ES-2, 48 h; summary of the method: as §2
# HeLa [4] = assay: Antiproliferative activity against human HeLa cells after 48 hrs by MTT assay; type: functional, cell-based; summary of the method: as §2
# K562 = assay: Antiproliferative activity against human K562 cells after 48 hrs by MTT assay; type: functional, cell-based; settings: K562, 48 h; summary of the method: as §2
# MCF7 = assay: Antiproliferative activity against human MCF7 cells after 48 hrs by MTT assay; type: functional, cell-based; settings: MCF7, 48 h; summary of the method: as §2
# MDA-MB-231 = assay: Antiproliferative activity against human MDA-MB-231 cells after 48 hrs by MTT assay; type: functional, cell-based; settings: MDA-MB-231, 48 h; summary of the method: as §2
# HeLa [5] = assay: Anticlonogenic activity against human HeLa cells treated for 24 hrs measured after 2 weeks by crystal violet staining based inverted microscopic method; type: functional, cell-based
# Summary of the method: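 HeLa cells seeded at 500 per well, exposed to compound 24 h, then grown 2 weeks at 37 °C, 5% CO₂. Washed with PBS, methanol-fixed 15 min, stained 0.1% crystal violet 10 min; colonies of more than 50 cells counted under inverted microscope to give inhibition rate.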
# HeLa [6] = assay: Anti-invasive activity against human HeLa cells at 1 uM after 24 hrs using crystal violet staining by inverted microscopic based transwell chamber assay; type: functional, cell-based
# Summary of the method: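 Transwell chambers, 8 μm pore, upper side precoated with Matrigel. 1×10⁵ HeLa cells seeded with compound (1 μM) in RPMI1640 with 1% FBS; lower chamber 10% FBS as chemoattractant. After 24 h at 37 °C, non-invaded cells swabbed off; membranes methanol-fixed 10 min, stained 0.5% crystal violet, counted microscopically.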
# [7] = Cytotoxicity against HUVEC after 48 hrs by MTT assay; type: cell-based; settings: human, HUVEC cells; summary of the method: as §2
# HUVEC = assay: Anti-angiogenic activity against HUVEC assessed as reduction in tube formation at 1 uM after 8 hrs by inverted microscopic method; type: functional, cell-based; settings: Homo sapiens
# Summary of the method: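 Matrigel-coated wells gelled 30 min at 37 °C, 5% CO₂; 1×10⁵ HUVECs per well seeded in growth medium together with compound at 1 μM, vehicle control included. Incubated 8 h at 37 °C, 5% CO₂; capillary-like tube networks imaged under inverted microscope and quantified.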
# Thoracic aorta = assay: Anti-angiogenic activity against Sprague-Dawley rat thoracic aorta assessed as reduction in microvessel outgrowth arising fron aortic rings at 5 uM after 6 days by inverted microscopic method; type: functional, tissue-based
# Summary of the method: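 Thoracic aortas from 6-week-old male Sprague Dawley rats, perivascular tissue removed, cut into ~1 mm rings and embedded in Matrigel-coated wells. Rings treated with compound at 5 μM, vehicle control included, 6 days at 37 °C, 5% CO₂. Microvessel outgrowth imaged by inverted microscope; inhibition rate counted.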
# HeLa [8] = assay: Nitric oxide releasing activity in human HeLa cells assessed as nitrite accumulation at 100 uM after 5 hrs by Griess reagent based colorimetric assay; type: ADME, cell-based
# Summary of the method: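 HeLa cells (1×10⁵ per well) incubated 5 h with compound at 100 μM. Cell-free supernatant mixed 1:1 with Griess reagent for 10 min; absorbance at 540 nm; nitrite quantified against NaNO₂ standard curve.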
# HeLa [9] = assay: Antimigratory activity against human HeLa cells at 1 uM after 24 hrs using crystal violet staining by inverted microscopic based transwell chamber assay; type: functional, cell-based
# Summary of the method: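 Uncoated Transwell chambers, 8 μm pore. 5×10⁴ HeLa cells seeded in upper chamber with compound (1 μM) in RPMI1640 containing 1% FBS; 10% FBS below as chemoattractant. 24 h at 37 °C; upper-side cells removed, membrane methanol-fixed 10 min, 0.5% crystal violet stained, migrated cells counted under inverted microscope.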
# H22 = assay: Antitumor activity against […] xenografted in Kunming mouse assessed as increase in mouse survival rate at 100 mg/kg/day, ig once daily for 10 days relative to control; type: functional
# Summary of the method: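 Female Kunming mice (20±2 g, 4–6 weeks), randomized 10 per group, were inoculated subcutaneously with H22 cells (4 × 10⁷/mL) on day 0. Dosing was intragastric, once daily for ten days, with a PBS/5% DMSO vehicle group and a positive-control group. Body weight was recorded before each dose, and survival was checked daily. Mean survival time was compared with vehicle.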
# Mus musculus [10] = assay: Toxicity in Kunming mouse xenografted with […] assessed as increase in body weight at 100 mg/kg/day, ig once daily for 10 days; type: organism-based; settings: in vivo, po, 240 h
# Summary of the method: (§3)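 Female Kunming mice (20±2 g, 4–6 weeks), 10 per group, inoculated subcutaneously with H22 cells (4×10⁷/mL) on day 0. Compound 100 mg/kg/day given intragastrically once daily for 10 days; vehicle PBS with 5% DMSO. Body weight recorded before each dose; survival monitored daily.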
# HeLa [11] = assay: Antimigratory activity against human HeLa cells assessed as reduction in wound closure at 1 uM by inverted microscopic method; type: functional, cell-based; settings: TDE = time-dependent effect
# Summary of the method: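 2×10⁵ HeLa cells per well grown to confluence; pipette tip scratch made, cells treated with 1 μM compound and allowed to migrate; wound imaged by inverted microscope at 0, 12, 24 and 48 h, wound closure quantified.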
# Mus musculus [12] = assay: Toxicity in Kunming mouse xenografted with […] assessed as decrease in body weight at 100 mg/kg/day, ig once daily for 10 days; type: organism-based; settings: in vivo, po, 240 h; summary of the method: as §3
# Chain of 72 kDa type IV collagenase (P08253 whole entry, the tested form may be a part): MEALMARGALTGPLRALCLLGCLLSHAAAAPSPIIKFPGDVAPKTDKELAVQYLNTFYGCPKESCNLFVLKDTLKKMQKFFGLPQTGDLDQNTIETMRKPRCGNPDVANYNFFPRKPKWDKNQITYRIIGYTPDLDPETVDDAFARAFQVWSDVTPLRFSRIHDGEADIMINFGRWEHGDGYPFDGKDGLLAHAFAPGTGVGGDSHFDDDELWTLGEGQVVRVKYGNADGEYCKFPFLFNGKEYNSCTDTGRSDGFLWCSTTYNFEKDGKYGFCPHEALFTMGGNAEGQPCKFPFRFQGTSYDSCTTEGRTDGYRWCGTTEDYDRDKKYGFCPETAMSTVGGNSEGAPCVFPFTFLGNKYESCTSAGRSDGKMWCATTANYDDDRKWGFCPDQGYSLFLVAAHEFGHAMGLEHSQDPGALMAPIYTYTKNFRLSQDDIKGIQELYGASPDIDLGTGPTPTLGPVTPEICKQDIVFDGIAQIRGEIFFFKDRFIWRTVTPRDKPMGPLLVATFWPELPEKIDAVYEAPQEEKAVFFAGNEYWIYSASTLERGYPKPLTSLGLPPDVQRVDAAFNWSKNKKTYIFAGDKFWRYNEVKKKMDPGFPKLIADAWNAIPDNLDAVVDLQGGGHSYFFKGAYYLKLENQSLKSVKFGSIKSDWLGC
# Chain of Matrix metalloproteinase-9 (P14780 whole entry): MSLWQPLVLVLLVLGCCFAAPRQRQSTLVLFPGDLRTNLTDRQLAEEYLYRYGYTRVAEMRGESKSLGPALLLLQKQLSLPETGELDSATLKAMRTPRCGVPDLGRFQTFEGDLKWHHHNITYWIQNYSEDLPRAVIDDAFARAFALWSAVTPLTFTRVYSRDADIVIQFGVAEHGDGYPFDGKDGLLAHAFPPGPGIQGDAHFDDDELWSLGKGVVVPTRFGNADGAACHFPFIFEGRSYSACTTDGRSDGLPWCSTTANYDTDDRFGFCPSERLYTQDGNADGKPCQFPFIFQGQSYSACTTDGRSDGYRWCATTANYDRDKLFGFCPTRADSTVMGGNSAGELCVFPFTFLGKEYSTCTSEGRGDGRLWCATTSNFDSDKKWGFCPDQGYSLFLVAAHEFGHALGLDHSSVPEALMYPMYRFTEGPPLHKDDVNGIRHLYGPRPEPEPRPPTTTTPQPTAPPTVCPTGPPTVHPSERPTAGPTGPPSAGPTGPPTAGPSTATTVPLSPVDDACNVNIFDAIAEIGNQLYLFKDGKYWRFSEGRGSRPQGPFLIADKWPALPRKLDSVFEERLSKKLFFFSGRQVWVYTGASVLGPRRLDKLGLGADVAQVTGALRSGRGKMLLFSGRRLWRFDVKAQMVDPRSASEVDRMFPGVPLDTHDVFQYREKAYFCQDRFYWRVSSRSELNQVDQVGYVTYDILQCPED
IC50 [1],IC50 [2],IC50 (A549),IC50 (HeLa [4]),IC50 (K562),IC50 (MCF7),IC50 (MDA-MB-231),Nitrite concentration (HeLa [8]),SMILES,IC50 [3],Activity (HeLa [5]),Activity (HeLa [6]),CC50 at 48 h [7],Activity (HUVEC),Activity (Thoracic aorta),Activity (HeLa [9]),Activity (H22),Activity (Mus musculus [10]),Activity (HeLa [11]),Activity (Mus musculus [12])
0.182 µM,0.242 µM,21.5 µM,7.24 µM,4.58 µM,13 µM,4.19 µM,27.87 µM,O=C(N[C@H]1C[C@@H](C(=O)NO)N(S(=O)(=O)c2ccc(Oc3ccccc3)cc2)C1)c1cccc2no[n+]([O-])c12,8.26 µM,Active,Active,37.2 µM,Active,inactive,,,,,
0.345 µM,0.388 µM,13.2 µM,6.49 µM,4.61 µM,10.7 µM,9.81 µM,33.11 µM,COc1ccc(/C=C/C(=O)N2C[C@@H](NC(=O)c3ccc4no[n+]([O-])c4c3)C[C@H]2C(=O)NO)cc1OC,14.1 µM,Active,Active,36.3 µM,Active,Active,,,,,
0.414 µM,0.524 µM,25.6 µM,14.1 µM,11.2 µM,23.4 µM,16.5 µM,25.51 µM,COc1ccc(/C=C/C(=O)N2C[C@@H](NC(=O)c3cccc4no[n+]([O-])c34)C[C@H]2C(=O)NO)cc1OC,17.4 µM,Active,Active,42.3 µM,Active,inactive,,,,,

SMILES,IC50 [1],IC50 [2],IC50 (A549),IC50 (HeLa [4]),IC50 (K562),IC50 (MCF7),IC50 (MDA-MB-231),Nitrite concentration (HeLa [8]),IC50 [3],Activity (HeLa [5]),Activity (HeLa [6]),CC50 at 48 h [7],Activity (HUVEC),Activity (Thoracic aorta),Activity (HeLa [9]),Activity (H22),Activity (Mus musculus [10]),Activity (HeLa [11]),Activity (Mus musculus [12])
COc1ccc(/C=C/C(=O)N2C[C@@H](NC(=O)c3cccnc3)C[C@H]2C(=O)NO)cc1OC,0.266 µM,0.36 µM,78.2 µM,185 µM,> 200 µM,> 200 µM,> 200 µM,,> 200 µM,Active,Active,39.8 µM,Active,Active,Active,Active,Toxic,,
O=C(N[C@H]1C[C@@H](C(=O)NO)N(S(=O)(=O)c2ccc(Oc3ccccc3)cc2)C1)c1ccc2no[n+]([O-])c2c1,0.102 µM,0.162 µM,5.1 µM,3.82 µM,3.56 µM,4.19 µM,7.01 µM,34.43 µM,7.47 µM,Active,Active,32.5 µM,Active,Active,Active,40.48%,,Tde,Toxic

# — ChEMBL document CHEMBL4229514, “Synthesis and biological evaluation of novel benzofuroxan-based pyrrolidine hydroxamates as matrix metalloproteinase inhibitors with nitric oxide releasing activity” (Bioorg Med Chem, 2018)
